Screening results deposited in PubChem by Johns Hopkins Ion Channel Center.
KCNQ1 block – blocks the human KCNQ1 potassium channel. P51787. CHO-K1 KCNQ1, FluxOR thallium flux fluorescence; hits give high values. B-score at 10 µM. 310,000 tested, 1.3% active. AID 2642;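 active means compounds whose thallium flux B-score, printed positive for inhibition, exceeds three library SD while starting fluorescence stays within three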;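 further: channel opened by potassium depolarization with thallium stimulus after 20 min compound exposure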
KCNK3 inh – human KCNK3 channel inhibition, primary screen; 340,000 tested, 0.84% active; B-score at 10 µM; CHO-KCNK3 thallium flux, FluxOR fluorescence; hits give low values; AID 602410;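 active means B-score under library mean minus 4 SD, starting fluorescence ratio at most library mean plus 5 SD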;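 further: more negative B-score means stronger inhibition of thallium flux through KCNK3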
KCNQ1 act – human KCNQ1 channel potentiation or activation; B-score at 10 µM; 310,000 tested, 0.35% active; CHO-K1 KCNQ1, thallium flux FluxOR fluorescence; hits give high values; AID 2648;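 active means fluorescence ratio B-score, a plate-corrected score, at least three library SD, with initial intensity B-score within 5 SD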
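Assay system: stable KCNQ1 CHO-K1 line; medium: assay buffer, equal DMSO in all wells; timing: 90 min dye loading and 20 min compound exposure, both at room temperature; technique: kinetic FluxOR thallium fluorescence, 10-s 1-Hz baseline, 110-s post-stimulus read; read-out basis: B score of baseline-normalized fluorescence ratio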
KCNK9 block – inhibitors of human KCNK9 two-pore domain potassium channel; Q9NPC2; HEK293 KCNK9, FluxOR thallium flux fluorescence; hits give low values; B-score at 10 µM; 310,000 tested, 1.2% active; AID 488922;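 active means ratio B-score over 3 SD below the library mean, with starting fluorescence within 5 SD of its mean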;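 further: negative B-score means less thallium flux so channel inhibition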
Kir21 inh – inhibitors of mouse Kir2.1 inward-rectifier potassium channel; HEK293-Kir2.1, FluxOR thallium flux fluorescence; hits give low values; AID 1672; B-score at 10 µM; 310,000 tested, 0.85% active; P35561;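 active means fluorescence ratio B-score at or below minus 3 SD of library scores, with starting-brightness B-score within 2 SD, cut at about -4.2 in these data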;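 further: channel flux triggered by added potassium and thallium sulfate stimulus; B-score of peak minus minimum fluorescence over baseline after thallium stimulus; more negative B-score means stronger Kir2.1 block with less thallium influx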
Target sequence (P35561 whole entry, looked up): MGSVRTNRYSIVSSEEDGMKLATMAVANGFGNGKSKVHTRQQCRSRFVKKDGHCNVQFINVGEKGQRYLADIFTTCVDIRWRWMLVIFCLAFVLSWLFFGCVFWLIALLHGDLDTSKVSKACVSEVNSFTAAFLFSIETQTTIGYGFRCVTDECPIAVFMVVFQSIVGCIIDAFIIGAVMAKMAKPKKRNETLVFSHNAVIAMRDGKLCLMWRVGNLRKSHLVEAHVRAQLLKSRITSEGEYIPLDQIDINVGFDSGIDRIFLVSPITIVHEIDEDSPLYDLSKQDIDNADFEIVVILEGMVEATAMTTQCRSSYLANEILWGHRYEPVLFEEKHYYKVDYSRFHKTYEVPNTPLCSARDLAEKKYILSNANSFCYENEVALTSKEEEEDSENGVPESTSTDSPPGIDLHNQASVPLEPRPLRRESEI
hERG rescue – shields human hERG channel from block by proarrhythmic agents | activation (rescue from dofetilide block), less the hit threshold, % at 10 µM | CHO-hERG, FluxOR thallium flux, dofetilide IC70 present | Q12809 | 310,000 tested, 0.51% active;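 active means activation above the mean of controls blocked by dofetilide plus 5 SD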;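 further: thallium influx through hERG after potassium depolarization seen as dye fluorescence rise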
KCNK9 inh conf – confirmation of human KCNK9 potassium channel inhibitors; AID 492992; 4,900 tested, 43% active; HEK293 KCNK9 cells, FluxOR thallium flux fluorescence; shares compounds with KCNK9 block; inhibition, % at 10 µM;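 active means thallium signal inhibited by more than 5 SD of the compound-free buffer control wells, on both duplicate plates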
Kir21 sel – selectivity of KCNK9 modulators against mouse Kir2.1; shares compounds with KCNK9 block; Kir2.1 cells, FluxOR thallium flux fluorescence; inhibition, % at 10 µM; 4,900 tested, 4% active;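 active means thallium signal drop more than 5 SD beyond the mean of the no-compound control wells, seen in both duplicate plates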;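 further: signal is fluorescence rise after thallium addition divided by baseline fluorescence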
HEK293 Tl ctr – second check of KCNK9 modulator effects in non-induced HEK293 cells; 4,900 tested, 40% active; inhibition, % at 10 µM; FluxOR thallium flux; shares compounds with KCNK9 block; AID 492997;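 active means thallium signal drop beyond 5 SD of the untreated control mean, on both duplicate plates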
Large screens that a line does not name were inactive (follow-up assays come after a bar, where shown). Only some compounds are listed: those with a hit (about 3.7% of all), similar ones and a draw of the others.

CC(=O)/C=C/c1ccccc1Oc1c(F)c(F)nc(F)c1F	none | KCNK9 inh conf inactive | Kir21 sel inactive | HEK293 Tl ctr inactive
CCC1C(=NO)C(CC)C(c2ccccc2)NC1c1ccccc1 (configuration not stated)	none | KCNK9 inh conf inactive | Kir21 sel inactive | HEK293 Tl ctr inactive
O=C(O)c1cnn(-c2nc(-c3cccc([N+](=O)[O-])c3)cs2)c1C(F)(F)F	none
COc1ccc(S(=O)(=O)N2CC3CCCN3c3ccc(C(F)(F)F)cc32)cc1 (configuration not stated)	KCNK9 block -18.1 | KCNK9 inh conf 72.5% | Kir21 sel inactive | HEK293 Tl ctr 44.0%
CCOc1ccc(N2CC(C(=O)Nc3ccc4c(c3)OCO4)CC2=O)cc1 (configuration not stated)	none | KCNK9 inh conf inactive | Kir21 sel inactive | HEK293 Tl ctr inactive
CSc1ccc(C(=O)C2CCCN(C(=O)c3ccsc3)C2)cc1 (configuration not stated)	none | KCNK9 inh conf inactive | Kir21 sel inactive | HEK293 Tl ctr inactive
COc1cc(NC(=O)CSCc2cnn(-c3ccccc3)c2-n2cccc2)cc(OC)c1	none
